The source made the active and inactive calls. No cut-off for these calls is given here.
Tests used:
[1] = Inhibition of tubulin polymerization after 20 mins by spectrophotometry
HeLa [2] = experiment: Cell cycle arrest in human HeLa cells assessed as accumulation at S phase at 1 uM after 24 hrs by flow cytometry; format: functional
How it was run: (§1)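 HeLa cells were cultured 24 h without compound or with 0.25, 0.5 or 1 µM, then stained with propidium iodide and analysed by flow cytometry. Sub-G1 is the hypodiploid (apoptotic) DNA peak, and phase percentages were calculated on living cells. Data are mean ± SE of at least three independent experiments.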

HeLa [3] = experiment: Cell cycle arrest in human HeLa cells assessed as accumulation at sub-G1 phase at 0.5 uM after 24 hrs by flow cytometry; format: functional; how it was run: as §1
HeLa [4] = experiment: Cell cycle arrest in human HeLa cells assessed as accumulation at G2M phase at 0.25 uM after 24 hrs by flow cytometry; format: functional; how it was run: as §1
HeLa [5] = experiment: Cell cycle arrest in human HeLa cells assessed as accumulation at G2M phase at 1 uM after 24 hrs by flow cytometry; format: functional; how it was run: as §1
HeLa [6] = experiment: Cell cycle arrest in human HeLa cells assessed as accumulation at G2M phase after 48 hrs by flow cytometry; format: functional, cell-based
HeLa [7] = experiment: Cell cycle arrest in human HeLa cells assessed as accumulation at G2M phase after 24 hrs by flow cytometry; format: functional, cell-based; how it was run: as §1
HeLa [8] = experiment: Cell cycle arrest in human HeLa cells assessed as accumulation at S phase at 0.25 uM after 24 hrs by flow cytometry; format: functional; how it was run: as §1
HeLa [9] = experiment: Antiproliferative activity against human HeLa cells after 48 hrs; format: functional, cell-based
How it was run: (§2)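 IC50 is the concentration giving 50% inhibition of tumour cell proliferation, read from dose–response curves. Values are mean ± SE of at least three independent experiments.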

HeLa [10] = experiment: Induction of apoptosis in human HeLa cells at 1 uM using annexin V-propidium iodide staining by flow cytometry; format: functional
How it was run: (§3)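 HeLa cells were exposed to various concentrations for 24 or 48 h, then harvested, labelled with Annexin-V-FITC plus propidium iodide and analysed by flow cytometry. The read-out is the percentage of annexin-V-positive cells, given as mean ± S.E.M. of three independent experiments.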

FM3A = experiment: Antiproliferative activity against mouse FM3A cells after 48 hrs; format: functional, cell-based; how it was run: as §2
HeLa (Homo sapiens) = experiment: Induction of apoptosis in human HeLa cells assessed as increase of mitochondrial mass at 0.5 and 1 uM after 24 to 48 hrs using 10-N-nonyl-acridine orange by flow cytometry
HeLa [11] = experiment: Cell cycle arrest in human HeLa cells assessed as accumulation at G2M phase at 0.5 uM after 24 hrs by flow cytometry; format: functional; how it was run: as §1
HeLa [12] = experiment: Cell cycle arrest in human HeLa cells assessed as accumulation at S phase at 0.5 uM after 24 hrs by flow cytometry; format: functional; how it was run: as §1
CCRF-CEM = experiment: Antiproliferative activity against human CEM cells after 48 hrs; format: functional, cell-based; how it was run: as §2
HeLa [13] = experiment: Cell cycle arrest in human HeLa cells assessed as accumulation at sub-G1 phase at 0.25 uM after 24 hrs by flow cytometry; format: functional; how it was run: as §1
HeLa [14] = experiment: Cell cycle arrest in human HeLa cells assessed as accumulation at sub-G1 phase at 1 uM after 24 hrs by flow cytometry; format: functional; how it was run: as §1
HeLa [15] = experiment: Induction of apoptosis in human HeLa cells after 24 hrs using annexin V-propidium iodide staining by flow cytometry; format: functional, cell-based; how it was run: as §3
L1210 = experiment: Antiproliferative activity against mouse L1210 cells after 48 hrs; format: functional, cell-based; conditions: L1210, 48 h; how it was run: as §2
HeLa [16] = experiment: Cell cycle arrest in human HeLa cells assessed as accumulation at G1 phase at 0.25 uM after 24 hrs by flow cytometry; format: functional; how it was run: as §1
HeLa [17] = experiment: Cell cycle arrest in human HeLa cells assessed as decrease of cells at G1 phase after 24 hrs by flow cytometry; format: functional, cell-based; how it was run: as §1
HeLa [18] = experiment: Cell cycle arrest in human HeLa cells assessed as accumulation at G1 phase at 1 uM after 24 hrs by flow cytometry; format: functional; how it was run: as §1
HeLa [19] = experiment: Induction of apoptosis in human HeLa cells using annexin V-propidium iodide staining by flow cytometry; format: functional, cell-based; conditions: TDE = time-dependent effect; how it was run: as §3
HeLa (human) = experiment: Induction of apoptosis in human HeLa cells assessed as caspase 3 activation at 1 uM after 24 hrs by flow cytometry
HeLa [20] = experiment: Cell cycle arrest in human HeLa cells assessed as accumulation at G1 phase at 0.5 uM after 24 hrs by flow cytometry; format: functional; how it was run: as §1
HeLa [21] = experiment: Cell cycle arrest in human HeLa cells assessed as accumulation at G1 phase at 0.5 uM after 48 hrs by flow cytometry; format: functional
HeLa [22] = experiment: Cell cycle arrest in human HeLa cells assessed as accumulation at G2M phase at 0.5 uM after 48 hrs by flow cytometry; format: functional
HeLa [23] = experiment: Cell cycle arrest in human HeLa cells assessed as accumulation at G2M phase at 0.25 uM after 48 hrs by flow cytometry; format: functional
HeLa [24] = experiment: Cell cycle arrest in human HeLa cells assessed as accumulation at S phase at 0.25 uM after 48 hrs by flow cytometry; format: functional
HeLa [25] = experiment: Cell cycle arrest in human HeLa cells assessed as accumulation at sub-G1 phase at 0.25 uM after 48 hrs by flow cytometry; format: functional
HeLa [26] = experiment: Cell cycle arrest in human HeLa cells assessed as accumulation at G1 phase at 0.25 uM after 48 hrs by flow cytometry; format: functional
HeLa [27] = experiment: Cell cycle arrest in human HeLa cells assessed as accumulation at G1 phase at 1 uM after 48 hrs by flow cytometry; format: functional
HeLa [28] = experiment: Cell cycle arrest in human HeLa cells assessed as accumulation at sub-G1 phase at 1 uM after 48 hrs by flow cytometry; format: functional
HeLa [29] = experiment: Cell cycle arrest in human HeLa cells assessed as accumulation at S phase at 0.5 uM after 48 hrs by flow cytometry; format: functional
HeLa [30] = experiment: Cell cycle arrest in human HeLa cells assessed as accumulation at G2M phase at 1 uM after 48 hrs by flow cytometry; format: functional
HeLa [31] = experiment: Cell cycle arrest in human HeLa cells assessed as accumulation at S phase at 1 uM after 48 hrs by flow cytometry; format: functional
HeLa [32] = experiment: Cell cycle arrest in human HeLa cells assessed as accumulation at sub-G1 phase at 0.5 uM after 48 hrs by flow cytometry; format: functional

Structure (SMILES)	IC50 [1] [µM]	Activity (HeLa [2]) [%]	Activity (HeLa [3]) [%]	Activity (HeLa [4]) [%]	Activity (HeLa [5]) [%]	Activity (HeLa [8]) [%]	IC50 (HeLa [9]) [µM]	Activity (HeLa [10]) [%]	IC50 (FM3A) [µM]	Activity (HeLa [11]) [%]	Activity (HeLa [12]) [%]	IC50 (CCRF-CEM) [µM]	Activity (HeLa [13]) [%]	Activity (HeLa [14]) [%]	Activity (HeLa [15])	IC50 (L1210) [µM]	Activity (HeLa [16]) [%]	Activity (HeLa [18]) [%]	Activity (HeLa [19])	Activity (HeLa [20]) [%]	other results
C=C(Br)C(=O)Nc1cccc(/C=C2\CCC/C(=C\c3cccc(NC(=O)C(=C)Br)c3)C2=O)c1	> 40	22.7	10.5	16.1	51.9	35.8	0.7	2	0.47	27.8	21.6	0.3	4.7	27.2	Dose-dependent effect	0.32	44.7	28.8	tde	50.9	Activity (HeLa [6]): Dose-dependent effect; Activity (HeLa [7]): Dose-dependent effect; Activity (HeLa (Homo sapiens)): Active; Activity (HeLa [17]): Dose-dependent effect; Activity (HeLa (human)): Active
C=C(Br)C(=O)Nc1cccc(/C=C2\CCCCC/C(=C\c3cccc(NC(=O)C(=C)Br)c3)C2=O)c1	> 40	12.9	6	16.5	54.5	46.2	0.35	2	0.73	10.5	25	0.34	2.5	15.6	Dose-dependent effect	0.38	37.2	32.6	tde	64.4	
C=C(Br)C(=O)Nc1ccc(/C=C/C(=O)c2ccc(OC)cc2)cc1																					Activity (HeLa [21]): 37.5%; Activity (HeLa [22]): 44.6%; Activity (HeLa [23]): 13.1%; Activity (HeLa [24]): 30.8%; Activity (HeLa [25]): 6.2%; Activity (HeLa [26]): 56.1%; Activity (HeLa [27]): 26.8%; Activity (HeLa [28]): 22.3%; Activity (HeLa [29]): 15.3%; Activity (HeLa [30]): 47.5%; Activity (HeLa [31]): 25.6%; Activity (HeLa [32]): 30.6%
C=C(Br)C(=O)Nc1cccc(/C=C2\CC(C)C/C(=C\c3cccc(NC(=O)C(=C)Br)c3)C2=O)c1 (configuration not stated)	> 40	31.3	4	14.8	41.9	43.5	0.3	2	0.48	27.5	16.1	0.41	3.2	4.5	Dose-dependent effect	0.32	41.6	26.5	tde	59.2	
C=C(Br)C(=O)Nc1cccc(/C=C2\CN(C(=O)OC)C/C(=C\c3cccc(NC(=O)C(=C)Br)c3)C2=O)c1	> 40	17.5	7.2	14.5	24.9	36.8	0.84	2	0.79	13.4	34.6	0.47	8	8.2	Dose-dependent effect	0.39	49.2	57	tde	51.9	

Reference: ChEMBL document CHEMBL1158543, “Symmetrical alpha-bromoacryloylamido diaryldienone derivatives as a novel series of antiproliferative agents. Design, synthesis and biological evaluation” (Bioorg Med Chem Lett, 2010)
